Tested on: U2OS
Test: Multiplex assay against U2OS
Type: toxicity, cell-based
Conditions: human
Procedure, shortened: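 At seeding, live cells were stained with Hoechst33342, BioTracker Green Microtubule Cytoskeleton Dye, MitoTracker Red and Annexin V Alexa Fluor 680. After compound addition they were imaged on a CQ1 microscope at 37°C and 5% CO2, and CellPathfinder machine-learning gating sorted them into Hoechst high-intensity objects or normal cells, with normal cells further split into healthy, pyknosed or fragmented nuclei and pyknosed cells into mitotic or apoptotic. Tubulin, mitochondrial-mass and membrane-permeability phenotypes are given as per cents of cells with healthy nuclei.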

[1] = 12 h, 1 µM, compound concentration 1 uM, replicate 1
[2] = 12 h, 1 µM, compound concentration 1 uM, replicate 2
[3] = 12 h, 10 µM, compound concentration 10 uM, replicate 1
[4] = 12 h, 10 µM, compound concentration 10 uM, replicate 2
[5] = 24 h, 1 µM, compound concentration 1 uM, replicate 1
[6] = 24 h, 1 µM, compound concentration 1 uM, replicate 2
[7] = 24 h, 10 µM, compound concentration 10 uM, replicate 1
[8] = 24 h, 10 µM, compound concentration 10 uM, replicate 2
[9] = 48 h, 1 µM, compound concentration 1 uM, replicate 1
[10] = 48 h, 1 µM, compound concentration 1 uM, replicate 2
[11] = 48 h, 10 µM, compound concentration 10 uM, replicate 1
[12] = 48 h, 10 µM, compound concentration 10 uM, replicate 2

CCNC1(C(N)=O)CCN(c2ncnc3c2nc(-c2ccccc2Cl)n3-c2ccc(Cl)cc2)CC1 [OTENABANT]
Population Apoptotic (%) [1]: 77%
Population Fragmented Nuclei (%) [1]: 30%
Population Healthy Nuclei (%) [1]: 60%
Population Hoechst High Intensity Objects (%) [1]: 3%
Population Membrane Permeable-Phenotype (%) [1]: 13%
Population Mitochondria Different-Phenotype (%) [1]: 7%
Population Mitotic Cells (%) [1]: 22%
Population Normal (%) [1]: 96%
Population Pyknosed Nuclei (%) [1]: 9%
Population Tubulin-Different-Phenotype (%) [1]: 4%
Total Cell Count [1]: 254
Population Apoptotic (%) [2]: 85%
Population Fragmented Nuclei (%) [2]: 17%
Population Healthy Nuclei (%) [2]: 74%
Population Hoechst High Intensity Objects (%) [2]: 2%
Population Membrane Permeable-Phenotype (%) [2]: 11%
Population Mitochondria Different-Phenotype (%) [2]: 22%
Population Mitotic Cells (%) [2]: 14%
Population Normal (%) [2]: 97%
Population Pyknosed Nuclei (%) [2]: 7%
Population Tubulin-Different-Phenotype (%) [2]: 10%
Total Cell Count [2]: 93
Population Apoptotic (%) [3]: 58%
Population Fragmented Nuclei (%) [3]: 31%
Population Healthy Nuclei (%) [3]: 48%
Population Hoechst High Intensity Objects (%) [3]: 6%
Population Membrane Permeable-Phenotype (%) [3]: 81%
Population Mitochondria Different-Phenotype (%) [3]: 63%
Population Mitotic Cells (%) [3]: 41%
Population Normal (%) [3]: 93%
Population Pyknosed Nuclei (%) [3]: 19%
Population Tubulin-Different-Phenotype (%) [3]: 89%
Total Cell Count [3]: 211
Population Apoptotic (%) [4]: 70%
Population Fragmented Nuclei (%) [4]: 21%
Population Healthy Nuclei (%) [4]: 60%
Population Hoechst High Intensity Objects (%) [4]: 0%
Population Membrane Permeable-Phenotype (%) [4]: 65%
Population Mitochondria Different-Phenotype (%) [4]: 73%
Population Mitotic Cells (%) [4]: 30%
Population Normal (%) [4]: 99%
Population Pyknosed Nuclei (%) [4]: 18%
Population Tubulin-Different-Phenotype (%) [4]: 76%
Total Cell Count [4]: 112
Population Apoptotic (%) [5]: 79%
Population Fragmented Nuclei (%) [5]: 26%
Population Healthy Nuclei (%) [5]: 61%
Population Hoechst High Intensity Objects (%) [5]: 3%
Population Membrane Permeable-Phenotype (%) [5]: 11%
Population Mitochondria Different-Phenotype (%) [5]: 5%
Population Mitotic Cells (%) [5]: 20%
Population Normal (%) [5]: 96%
Population Pyknosed Nuclei (%) [5]: 11%
Population Tubulin-Different-Phenotype (%) [5]: 7%
Total Cell Count [5]: 308
Population Apoptotic (%) [6]: 80%
Population Fragmented Nuclei (%) [6]: 24%
Population Healthy Nuclei (%) [6]: 62%
Population Hoechst High Intensity Objects (%) [6]: 4%
Population Membrane Permeable-Phenotype (%) [6]: 15%
Population Mitochondria Different-Phenotype (%) [6]: 15%
Population Normal (%) [6]: 95%
Population Pyknosed Nuclei (%) [6]: 13%
Population Tubulin-Different-Phenotype (%) [6]: 5%
Total Cell Count [6]: 120
Population Apoptotic (%) [7]: 69%
Population Fragmented Nuclei (%) [7]: 29%
Population Healthy Nuclei (%) [7]: 49%
Population Hoechst High Intensity Objects (%) [7]: 3%
Population Membrane Permeable-Phenotype (%) [7]: 55%
Population Mitochondria Different-Phenotype (%) [7]: 75%
Population Mitotic Cells (%) [7]: 30%
Population Normal (%) [7]: 96%
Population Pyknosed Nuclei (%) [7]: 20%
Population Tubulin-Different-Phenotype (%) [7]: 78%
Total Cell Count [7]: 218
Population Apoptotic (%) [8]: 80%
Population Fragmented Nuclei (%) [8]: 28%
Population Healthy Nuclei (%) [8]: 53%
Population Membrane Permeable-Phenotype (%) [8]: 47%
Population Mitochondria Different-Phenotype (%) [8]: 72%
Population Mitotic Cells (%) [8]: 20%
Population Pyknosed Nuclei (%) [8]: 18%
Population Tubulin-Different-Phenotype (%) [8]: 62%
Total Cell Count [8]: 137
Population Apoptotic (%) [9]: 86%
Population Fragmented Nuclei (%) [9]: 24%
Population Healthy Nuclei (%) [9]: 64%
Population Hoechst High Intensity Objects (%) [9]: 1%
Population Membrane Permeable-Phenotype (%) [9]: 7%
Population Mitochondria Different-Phenotype (%) [9]: 4%
Population Mitotic Cells (%) [9]: 13%
Population Normal (%) [9]: 98%
Population Pyknosed Nuclei (%) [9]: 10%
Population Tubulin-Different-Phenotype (%) [9]: 3%
Total Cell Count [9]: 416
Population Apoptotic (%) [10]: 52%
Population Fragmented Nuclei (%) [10]: 16%
Population Healthy Nuclei (%) [10]: 69%
Population Hoechst High Intensity Objects (%) [10]: 4%
Population Membrane Permeable-Phenotype (%) [10]: 13%
Population Mitochondria Different-Phenotype (%) [10]: 10%
Population Mitotic Cells (%) [10]: 47%
Population Normal (%) [10]: 95%
Population Pyknosed Nuclei (%) [10]: 14%
Population Tubulin-Different-Phenotype (%) [10]: 9%
Total Cell Count [10]: 137
Population Apoptotic (%) [11]: 86%
Population Fragmented Nuclei (%) [11]: 32%
Population Healthy Nuclei (%) [11]: 43%
Population Hoechst High Intensity Objects (%) [11]: 7%
Population Membrane Permeable-Phenotype (%) [11]: 49%
Population Mitochondria Different-Phenotype (%) [11]: 55%
Population Mitotic Cells (%) [11]: 13%
Population Normal (%) [11]: 92%
Population Pyknosed Nuclei (%) [11]: 23%
Population Tubulin-Different-Phenotype (%) [11]: 51%
Total Cell Count [11]: 269
Population Apoptotic (%) [12]: 80%
Population Fragmented Nuclei (%) [12]: 29%
Population Healthy Nuclei (%) [12]: 45%
Population Hoechst High Intensity Objects (%) [12]: 10%
Population Membrane Permeable-Phenotype (%) [12]: 43%
Population Mitochondria Different-Phenotype (%) [12]: 66%
Population Mitotic Cells (%) [12]: 20%
Population Normal (%) [12]: 89%
Population Pyknosed Nuclei (%) [12]: 24%
Population Tubulin-Different-Phenotype (%) [12]: 49%
Total Cell Count [12]: 138

Source: ChEMBL document CHEMBL5058577, “EUbOPEN Chemogenomics Library 2 (Multiplex)” (2022)
